Measured values as given in ChEMBL document CHEMBL4840315, “Δ9-cis-Tetrahydrocannabinol: Natural Occurrence, Chirality, and Pharmacology” (J Nat Prod, 2021).
Calls of active or inactive are those of the source.

What was measured:
[1] = tested on: Mus musculus; experiment: In vivo agonist activity at CB1R in BALB/c mouse assessed as induction of analgesia at 50 mg/kg, ip measured after 1 hr by hot plate test; format: functional, organism-based
Outline: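 Male BALB/c mice (8–10 weeks) given compound in pure DMSO intraperitoneally, 5–8 mice per group. Hot plate at 54–56 °C inside a Plexiglas cylinder, 1 h post-dose. Read-out is latency to first nociceptive response (paw lick or foot shake). Groups compared with vehicle by Kruskal–Wallis then Mann–Whitney.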

[2] = molecular target: T1, Monoglyceride lipase (Homo sapiens, UniProt Q99685); experiment: Inhibition of MAGL (unknown origin) in human U-937 cells using [ethanolamine-1-3H]AEA as substrate preincubated for 30 mins followed by substrate addition measured after 15 mins by liquid scintillation spectroscopy; format: cell-based
T1 sequence (Q99685 whole entry): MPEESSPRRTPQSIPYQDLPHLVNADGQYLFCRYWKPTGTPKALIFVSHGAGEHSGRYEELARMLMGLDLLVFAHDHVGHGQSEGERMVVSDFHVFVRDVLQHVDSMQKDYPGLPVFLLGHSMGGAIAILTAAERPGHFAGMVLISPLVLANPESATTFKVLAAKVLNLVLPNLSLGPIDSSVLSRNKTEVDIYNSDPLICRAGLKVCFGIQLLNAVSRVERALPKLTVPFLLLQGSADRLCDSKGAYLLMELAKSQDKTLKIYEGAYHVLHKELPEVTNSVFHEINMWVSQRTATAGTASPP

[3] = tested on: Mus musculus; experiment: In vivo agonist activity at CB1R in BALB/c mouse assessed as catalepsy like behaviour at 50 mg/kg, ip measured after 1 hr by bar test; format: functional, organism-based
Outline: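 Male BALB/c mice (8–10 weeks) given compound in pure DMSO intraperitoneally, 5–8 mice per group. Bar test at 1 h: forelimbs placed on a 4 cm high bar. End-point is both front limbs removed or held over 120 s. Three trials per mouse. Groups compared with vehicle by Kruskal–Wallis then Mann–Whitney.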

[4] = molecular target: T2, Lysophosphatidylserine lipase ABHD12 (Homo sapiens, UniProt Q8N2K0); experiment: Inhibition of human ABHD12 transfected in HEK293 cells using 2-OG as substrate preincubated for 30 mins followed by substrate addition measured after 5 mins by liquid scintillation spectroscopy; format: cell-based
T2 sequence (Q8N2K0 whole entry): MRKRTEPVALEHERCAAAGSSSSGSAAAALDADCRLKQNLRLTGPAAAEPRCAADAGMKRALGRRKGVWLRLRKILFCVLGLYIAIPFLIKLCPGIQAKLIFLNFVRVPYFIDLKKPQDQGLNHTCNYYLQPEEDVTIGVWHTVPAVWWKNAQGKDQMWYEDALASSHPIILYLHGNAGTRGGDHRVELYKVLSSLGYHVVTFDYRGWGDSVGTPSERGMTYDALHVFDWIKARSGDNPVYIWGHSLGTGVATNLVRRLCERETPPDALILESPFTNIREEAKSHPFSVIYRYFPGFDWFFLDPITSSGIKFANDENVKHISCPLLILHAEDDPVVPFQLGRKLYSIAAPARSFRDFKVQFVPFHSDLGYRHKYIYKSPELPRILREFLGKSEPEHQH
Outline: (§1)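 Homogenate (40 μg) of HEK-293 cells stably expressing hABHD6 or hABHD12, in […], 0.1% BSA, pH 7.6. Compound preincubated 30 min at 37 °C, then 10 μM 2-OG for 5 min at 37 °C. Tritium counted in aqueous phase; non-transfected HEK293 hydrolysis subtracted. Positive controls: WWL70 10 μM (ABHD6), THL 20 μM (ABHD12). At least two experiments in triplicate, mean ± SD.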

[5] = molecular target: T3, Fatty-acid amide hydrolase 1 (Homo sapiens, UniProt O00519); experiment: Inhibition of FAAH (unknown origin) in human U-937 cells using [ethanolamine-1-3H]AEA as substrate preincubated for 30 mins followed by substrate addition measured after 15 mins by liquid scintillation spectroscopy; format: cell-based
T3 sequence (O00519 whole entry): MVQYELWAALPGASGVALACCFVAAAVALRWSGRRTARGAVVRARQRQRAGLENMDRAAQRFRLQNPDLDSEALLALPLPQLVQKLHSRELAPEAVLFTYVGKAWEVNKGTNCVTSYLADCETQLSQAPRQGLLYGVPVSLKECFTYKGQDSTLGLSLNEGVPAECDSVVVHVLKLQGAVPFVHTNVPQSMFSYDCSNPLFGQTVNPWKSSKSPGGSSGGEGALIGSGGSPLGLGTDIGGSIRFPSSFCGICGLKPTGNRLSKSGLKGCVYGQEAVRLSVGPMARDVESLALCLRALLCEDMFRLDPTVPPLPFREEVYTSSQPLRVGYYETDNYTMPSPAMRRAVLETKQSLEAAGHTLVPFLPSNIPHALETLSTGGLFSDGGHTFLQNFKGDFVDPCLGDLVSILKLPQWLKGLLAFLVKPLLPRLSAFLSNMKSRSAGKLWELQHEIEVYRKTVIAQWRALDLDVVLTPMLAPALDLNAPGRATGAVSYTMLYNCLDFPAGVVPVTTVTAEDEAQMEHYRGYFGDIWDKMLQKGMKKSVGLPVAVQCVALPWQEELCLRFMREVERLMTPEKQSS
Outline: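 U937 cell homogenate (100 μg) in 10 mM Tris-HCl, 1 mM EDTA, 0.1% fatty-acid-free BSA, pH 8. Compound preincubated 30 min at 37 °C, then 100 nM AEA with 1 nM [ethanolamine-1-3H]AEA tracer added for 15 min at 37 °C. Stopped with cold CHCl3/MeOH (1:1); tritium counted in aqueous phase.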

[6] = tested on: Mus musculus; experiment: In vivo agonist activity at CB1R in BALB/c mouse assessed as induction of hypothermia at 50 mg/kg, ip measured after 1 hr by rectal measurement method; format: functional, organism-based
Outline: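 Male BALB/c mice (8–10 weeks) given compound in pure DMSO intraperitoneally, 5–8 mice per group. Rectal temperature taken by thermocouple probe before dosing and 1 h after. Change is expressed as basal minus post-injection temperature. Groups compared with vehicle by Kruskal–Wallis then Mann–Whitney.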

[7] = tested on: Mus musculus; experiment: In vivo agonist activity at CB1R in BALB/c mouse assessed as induction of hypolocomotion at 50 mg/kg, ip measured after 1 hr by rotarod test; format: functional, organism-based
Outline: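 Male BALB/c mice (8–10 weeks) given compound in pure DMSO intraperitoneally, 5–8 mice per group. Rotarod at 6 rpm, 1 h post-dose. Read-out is latency to fall, cutoff 120 s, over three trials. Groups compared with vehicle by Kruskal–Wallis then Mann–Whitney.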

[8] = molecular target: T4, Monoacylglycerol lipase ABHD6 (Homo sapiens, UniProt Q9BV23); experiment: Inhibition of human ABHD6 transfected in HEK293 cells using 2-OG as substrate preincubated for 30 mins followed by substrate addition measured after 5 mins by liquid scintillation spectroscopy; format: cell-based; outline: as §1
T4 sequence (Q9BV23 whole entry): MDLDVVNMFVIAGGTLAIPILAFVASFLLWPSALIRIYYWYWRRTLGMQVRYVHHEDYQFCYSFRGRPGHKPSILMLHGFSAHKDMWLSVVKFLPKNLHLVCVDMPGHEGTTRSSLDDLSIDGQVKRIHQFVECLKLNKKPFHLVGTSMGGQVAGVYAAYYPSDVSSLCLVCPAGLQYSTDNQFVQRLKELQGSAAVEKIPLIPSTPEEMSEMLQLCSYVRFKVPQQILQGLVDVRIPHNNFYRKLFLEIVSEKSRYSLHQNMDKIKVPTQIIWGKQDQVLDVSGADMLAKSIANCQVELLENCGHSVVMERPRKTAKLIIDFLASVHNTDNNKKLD

Structure (SMILES) | Activity [1] | IC50 [2] | Activity [3] | IC50 [4] | IC50 [5] | Activity [6] | Activity [7] | IC50 [8]
CCCCCc1cc(O)c2c(c1)OC(C)(C)[C@H]1CCC(C)=C[C@@H]21 | Active | > 100 µM | Active | 14.1 µM | 36.3 µM | Active | Active | 39.8 µM
CCCCCc1cc(O)c2c(c1)OC(C)(C)[C@@H]1CCC(C)=C[C@@H]21 [DRONABINOL] | Active | > 100 µM | Active | 11.6 µM | 43.6 µM | Active | Active | 48.2 µM
CCCCCc1cc(O)c2c(c1)OC(C)(C)[C@@H]1CCC(C)=C[C@H]21 |  | > 100 µM |  | 28.8 µM | > 80 µM |  |  | 35.1 µM
